The array DNA melting data of Ke et al. (doi:10.1101/2024.01.08.574731)

Experiments:
[1] = folding enthalpy; higher = less favourable; fluorescence melt of hairpins on a sequencing array, two-state fit; conditions: sodium 0.088 M
In short: (§1)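 Folding enthalpy and melting temperature were estimated with bootstrapped two-state fits and combined across four replicates by inverse-variance weighting, with fitted temperatures raised by 9.35 °C to match UV melts. The data were Cy3 fluorescence of library hairpins, with annealed Cy3 and quencher oligos, on a sequenced MiSeq flow cell in 50 mM Na-HEPES pH 8.0, 25 mM NaCl, imaged in 2.5 °C steps up to 60 °C and normalised to pre-quench Cy3 and control constructs.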

[2] = melting temperature; fluorescence melt of hairpins on a sequencing array, two-state fit, raised by 9.35 °C to match UV melts; conditions: sodium 0.088 M
In short: as §1

| Sequence | folding enthalpy [1] | Tm [2] |
| --- | --- | --- |
| CGACGCGGAAACGCTTCG (((.(((....))).))) | -33.6 kcal/mol | 50.5 °C |
| CGACGGCGGAAACGCTCG (((..(((....)))))) | -15.4 kcal/mol | 38.3 °C |
| CGACTCGGAAACGAATCG (((.(((....))).))) | -33.6 kcal/mol | 41.9 °C |
| CGAGACCGGAAACGGTCG (((..(((....)))))) | -23.4 kcal/mol | 57.1 °C |
| CGAGACGGAAACGTTTCG (((.(((....))).))) | -41.5 kcal/mol | 49.6 °C |
| CGAGCCCGGAAACGGTCG (((..(((....)))))) | -20.9 kcal/mol | 37.5 °C |
| CGAGCGGAAACGCAGTCG ((((((....)))..))) | -13.6 kcal/mol | 38.1 °C |
| CGAGCGGAAACGCCTTCG ((((((....)))..))) | -10.7 kcal/mol | 32 °C |
| CGAGCGGAAACGCGGTCG ((((((....)))..))) | -14.9 kcal/mol | 52.8 °C |
| CGAGGACGGAAACGTTCG (((..(((....)))))) | -19.8 kcal/mol | 43.1 °C |
| CGAGGCCGGAAACGGTCG (((..(((....)))))) | -19.7 kcal/mol | 48.5 °C |
| CGAGGGCGGAAACGCTCG (((..(((....)))))) | -16.9 kcal/mol | 48.5 °C |
| CGATCCGGAAACGGTTCG (((.(((....))).))) | -32 kcal/mol | 49.8 °C |
| CGATCGCGGAAACGCTCG (((..(((....)))))) | -15.4 kcal/mol | 36.8 °C |
| CGATGTCGGAAACGATCG (((..(((....)))))) | -17.3 kcal/mol | 36.2 °C |
| CGATTGAAAAATCG (((((....))))) | -27.8 kcal/mol | 46 °C |
| CGCACCGGAAACGGAGCG (((.(((....))).))) | -37.2 kcal/mol | 60.9 °C |
| CGCACGGAAACGTAAGCG ((((((....)))..))) | -34.5 kcal/mol | 46.4 °C |
| CGCACGGAAACGTAGCG ((((((....))).))) | -30.4 kcal/mol | 53.8 °C |
| CGCACGGAAACGTCGCG ((((((....))).))) | -35.8 kcal/mol | 51.1 °C |
| CGCACGGAAACGTTGCG ((((((....))).))) | -37.7 kcal/mol | 55.1 °C |
| CGCAGGCGGAAACGCGCG (((..(((....)))))) | -23 kcal/mol | 56.2 °C |
| CGCATCGGAAACGACGCG (((.(((....))).))) | -41.2 kcal/mol | 51.6 °C |

| Sequence | folding enthalpy [1] | Tm [2] |
| --- | --- | --- |
| CGCATGAAAATGCG (((((....))))) | -24.9 kcal/mol | 67.6 °C |
| CGCCCACGGAAACGTGCG (((..(((....)))))) | -12.3 kcal/mol | 37.1 °C |
| CGCCCCCGGAAACGGGCG (((..(((....)))))) | -13.8 kcal/mol | 54.3 °C |
| CGCCCGGAAACGGACGCG ((((((....)))..))) | -12.2 kcal/mol | 50.2 °C |
| CGCCCGGAAACGGAGGCG ((((((....)))..))) | -32.5 kcal/mol | 53.8 °C |
| CGCCCGGAAACGGGGGCG ((((((....)))..))) | -12.5 kcal/mol | 68.6 °C |
| CGCCCGGAAACGGTGGCG ((((((....)))..))) | -28.6 kcal/mol | 54.9 °C |
| CGCCGCGGAAACGCCGCG (((.(((....))).))) | -14.9 kcal/mol | 63.6 °C |
| CGCGAACGGAAACGTGCG (((..(((....)))))) | -47.6 kcal/mol | 49.6 °C |
| CGCGCGGAAACGCAGGCG ((((((....)))..))) | -28.6 kcal/mol | 57.2 °C |
| CGCGCGGAAACGCGAGCG ((((((....)))..))) | -12.1 kcal/mol | 60.7 °C |
| CGCGCGGAAACGCTGCG ((((((....))).))) | -26.9 kcal/mol | 57.1 °C |
| CGCGCTCGGAAACGAGCG (((..(((....)))))) | -7.49 kcal/mol | 67.6 °C |
| CGCGGAAAAACAACAACCGCG ((.................)) | -25.1 kcal/mol | 44.5 °C |
| CGCGGAAAAACAACCGCG ((..............)) | -26.4 kcal/mol | 49.8 °C |
| CGCGGAAATCTCCGCG ((((((....)))))) | -40.2 kcal/mol | 62.2 °C |
| CGCGGAAATGTCCGCG ((((((....)))))) | -32.5 kcal/mol | 69.1 °C |
| CGCGGAACAATCCGCG ((((((....)))))) | -37 kcal/mol | 61.5 °C |
| CGCGGAACAGTCCGCG ((((((....)))))) | -33.1 kcal/mol | 67.2 °C |
| CGCGGAACATTCCGCG ((((((....)))))) | -35.9 kcal/mol | 65.3 °C |
| CGCGGAACCGTCCGCG ((((((....)))))) | -31.9 kcal/mol | 68.4 °C |
| CGCGGAACGCTCCGCG ((((((....)))))) | -28.9 kcal/mol | 57.4 °C |
| CGCGGAAGACTCCGCG ((((((....)))))) | -41.6 kcal/mol | 62.8 °C |

| Sequence | folding enthalpy [1] | Tm [2] |
| --- | --- | --- |
| CGCGGAAGAGTCCGCG ((((((....)))))) | -36 kcal/mol | 62.6 °C |
| CGCGGAAGCGTCCGCG ((((((....)))))) | -13.4 kcal/mol | 53.2 °C |
| CGCGGACAGTCCGCG ((((((...)))))) | -32.6 kcal/mol | 65.6 °C |
| CGCGGACCGTCCGCG ((((((...)))))) | -29 kcal/mol | 68.9 °C |
| CGCGGACGTTTCCGCG ((((((....)))))) | -31.9 kcal/mol | 69.2 °C |
| CGCGGACTAATCCGCG ((((((....)))))) | -38.3 kcal/mol | 65.9 °C |
| CGCGGACTCCTCCGCG ((((((....)))))) | -37.2 kcal/mol | 68.9 °C |
| CGCGGACTGCTCCGCG ((((((....)))))) | -39.8 kcal/mol | 62.4 °C |
| CGCGGAGCGTCCGCG ((((((...)))))) | -7.62 kcal/mol | 68.1 °C |
| CGCGGATAGTCCGCG ((((((...)))))) | -40.8 kcal/mol | 63.6 °C |
| CGCGGATCGCTCCGCG ((((((....)))))) | -28.6 kcal/mol | 69.2 °C |
| CGCGGATGGCTCCGCG ((((((....)))))) | -30.6 kcal/mol | 68.9 °C |
| CGCGTCGGAAACGATGCG (((.(((....))).))) | -54.9 kcal/mol | 62.4 °C |
| CGCGTTCGGAAACGAGCG (((..(((....)))))) | -19.6 kcal/mol | 48.5 °C |
| CGCTCCCGGAAACGGGCG (((..(((....)))))) | -15.3 kcal/mol | 42.7 °C |
| CGCTCGGAAACGAGGCG ((((((....))).))) | -30.6 kcal/mol | 53.2 °C |
| CGCTGGAAACAGCG (((((....))))) | -31.2 kcal/mol | 66.2 °C |
| CGCTTCGGAAACGACGCG (((.(((....))).))) | -48.8 kcal/mol | 51.5 °C |
| CGGAACGGAAACGTCCCG (((.(((....))).))) | -36.3 kcal/mol | 47.1 °C |
| CGGAACGGAAACGTGCCG (((.(((....))).))) | -44.3 kcal/mol | 56 °C |
| CGGACCGGAAACGGCCG (((.(((....)))))) | -28.9 kcal/mol | 56 °C |
| CGGACGGAAACGTAGCCG ((((((....)))..))) | -23.6 kcal/mol | 33.4 °C |
| CGGACGGAAACGTCCCG ((((((....))).))) | -10.8 kcal/mol | 50.7 °C |

| Sequence | folding enthalpy [1] | Tm [2] |
| --- | --- | --- |
| CGGACGGAAACGTTGCCG ((((((....)))..))) | -15.7 kcal/mol | 37.8 °C |
| CGGATACGGAAACGTCCG (((..(((....)))))) | -18.6 kcal/mol | 40.4 °C |
| CGGCCCGGAAACGGCCG (((.(((....)))))) | -31 kcal/mol | 63.7 °C |
| CGGCCGGAAACGGACCCG ((((((....)))..))) | -12.1 kcal/mol | 38.8 °C |
| CGGCCGGAAACGGTTCCG ((((((....)))..))) | -21.6 kcal/mol | 41.1 °C |
| CGGCGACGGAAACGTCCG (((..(((....)))))) | -17.4 kcal/mol | 38.5 °C |
| CGGCGCCGGAAACGGCCG (((..(((....)))))) | -8.91 kcal/mol | 54.8 °C |
| CGGCTACGGAAACGTCCG (((..(((....)))))) | -13.3 kcal/mol | 36.6 °C |
| CGGCTGCGGAAACGCCCG (((..(((....)))))) | -18.5 kcal/mol | 44.2 °C |
| CGGGACGGAAACGTCCG (((.(((....)))))) | -12.9 kcal/mol | 57.9 °C |
| CGGGACGGAAACGTTCCG (((.(((....))).))) | -37.8 kcal/mol | 59.4 °C |
| CGGGCGGAAACGCCACCG ((((((....)))..))) | -9.3 kcal/mol | 42.4 °C |
| CGGGCGGAAACGCCCCG ((((((....))).))) | -8.53 kcal/mol | 59.6 °C |
| CGGGCGGAAACGCGCCG ((((((....))).))) | -16.6 kcal/mol | 55.5 °C |
| CGGGGCCGGAAACGGCCG (((..(((....)))))) | -4.87 kcal/mol | 53.8 °C |
| CGGGTCCGGAAACGGCCG (((..(((....)))))) | -14.3 kcal/mol | 47.5 °C |
| CGGGTTCGGAAACGACCG (((..(((....)))))) | -19.9 kcal/mol | 39.4 °C |
| CGGTCACGGAAACGTCCG (((..(((....)))))) | -10.3 kcal/mol | 38.7 °C |
| CGGTCGGAAACGAAGCCG ((((((....)))..))) | -24.1 kcal/mol | 38.1 °C |
| CGGTCGGAAACGATGCCG ((((((....)))..))) | -22.1 kcal/mol | 38.6 °C |
| CGGTGACGGAAACGTCCG (((..(((....)))))) | -12 kcal/mol | 44.3 °C |
| CGGTGCGGAAACGCCCG (((.(((....)))))) | -30.8 kcal/mol | 58 °C |
| CGGTGGAAACACCG (((((....))))) | -26.1 kcal/mol | 68 °C |
